Assay results reported in ChEMBL document CHEMBL4364284, “Design, Synthesis, and Efficacy Testing of Nitroethylene- and 7-Nitrobenzoxadiazol-Based Flavodoxin Inhibitors against Helicobacter pylori Drug-Resistant Clinical Strains and in Helicobacter pylori-Infected Mice” (J Med Chem, 2019).
Converted amounts (≈) assume the structure as drawn. The source made the active and inactive calls. The rule behind the calls is not given here.

Experiments:
[1] = Cytotoxicity against human HeLa cells assessed as reduction in cell viability by XTT assay; type: cell-based; conditions: read-out: MCC50
Method in brief: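 HeLa cells grown in DMEM with 10% FBS, penicillin and streptomycin at 37 °C, 5% CO2; 30 000 cells/well. XTT viability read at 450 and 650 nm. MCC50 (50% lysis) came from viability-versus-concentration curves. Two experiments, each in triplicate.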

[2] = target: T1, Flavodoxin (Helicobacter pylori (strain ATCC 700392 / 26695) (Campylobacter pylori)) (UniProt O25776); assay: Inhibition of flavodoxin in Helicobacter pylori SS1 assessed as reduction in bacterial growth measured after 48 hrs by resazurin staining-based microdilution method
T1 sequence (whole entry): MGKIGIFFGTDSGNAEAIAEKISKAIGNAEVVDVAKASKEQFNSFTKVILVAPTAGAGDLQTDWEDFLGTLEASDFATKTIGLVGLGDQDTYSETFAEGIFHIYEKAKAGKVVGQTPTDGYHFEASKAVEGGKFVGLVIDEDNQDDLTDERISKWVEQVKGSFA
Method in brief: (§1)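 Broth microdilution in brain heart infusion with 4% FBS. Inoculum diluted to OD600 0.01. Two-fold dilutions from a DMSO stock cover 64–0.031 μg/mL, with DMSO ≤1% v/v. Incubated 48 h at 37 °C under microaerophilic conditions. MIC is the lowest concentration giving complete growth inhibition, read by resazurin colour change and confirmed by spotting on blood agar. Run twice in triplicate.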

[3] = target: T1, Flavodoxin (Helicobacter pylori (strain ATCC 700392 / 26695) (Campylobacter pylori)); assay: Inhibition of flavodoxin in Mnz-resistant Helicobacter pylori NCTC 11637 ATCC 43504 assessed as reduction in bacterial growth measured after 48 hrs by resazurin staining-based microdilution method; conditions: Helicobacter pylori NCTC 11637 = CCUG 17874 = ATCC 43504; method in brief: as §1
[4] = target: T1, Flavodoxin (Helicobacter pylori (strain ATCC 700392 / 26695) (Campylobacter pylori)); assay: Inhibition of flavodoxin in Helicobacter pylori ATCC 700392 26695 assessed as reduction in bacterial growth measured after 48 hrs by resazurin staining-based microdilution method; conditions: Helicobacter pylori 26695; method in brief: as §1
[5] = Therapeutic index, ratio of MCC50 for human HeLa cells to MIC for inhibition of flavodoxin in Helicobacter pylori SS1 assessed as reduction in bacterial growth; type: toxicity; conditions: HeLa cells versus Helicobacter pylori SS1, read-out: TI
Method in brief: (§2)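 TI is MCC50/MIC. For MCC50, HeLa cells (30 000/well, DMEM with 10% FBS) were exposed to compound at 25–1000 μM final. Viability by XTT at 450/650 nm; MCC50 is the concentration giving 50% lysis from viability curves. Run twice in triplicate.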

[6] = Therapeutic index, ratio of MCC50 for human HeLa cells to MIC for inhibition of flavodoxin in Mnz-resistant Helicobacter pylori NCTC 11637 ATCC 43504 assessed as reduction in bacterial growth; type: toxicity; conditions: read-out: TI; method in brief: as §2
[7] = Therapeutic index, ratio of MCC50 for human HeLa cells to MIC for inhibition of flavodoxin in Helicobacter pylori ATCC 700392 26695 assessed as reduction in bacterial growth; type: toxicity; conditions: HeLa cells versus Helicobacter pylori ATCC 700392 26695, read-out: TI; method in brief: as §2
[8] = Toxicity in specific-pathogen-free C57BL/6J mouse assessed as histopathological changes in liver at 10 to 40 mg/100g, po administered daily via gavage for 8 days hematoxylin-eosin staining based assay; type: organism-based; conditions: in vivo, 192 h
Method in brief: (§3)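 Controls received olive oil with 5% DMSO. Blood by cardiac puncture was analysed for biochemistry on an automatic analyser. Heart, stomach, liver, lung and kidney sections were H&E-stained for histopathology.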

[9] = Toxicity in specific-pathogen-free C57BL/6J mouse assessed as histopathological changes in heart at 10 to 40 mg/100g, po administered daily via gavage for 8 days hematoxylin-eosin staining based assay; type: organism-based; conditions: in vivo, 192 h; method in brief: as §3
[10] = Toxicity in specific-pathogen-free C57BL/6J mouse assessed as histopathological changes in lung at 10 to 40 mg/100g, po administered daily via gavage for 8 days hematoxylin-eosin staining based assay; type: organism-based; conditions: in vivo, 192 h; method in brief: as §3
[11] = Toxicity in specific-pathogen-free C57BL/6J mouse assessed as histopathological changes in kidney at 10 to 40 mg/100g, po administered daily via gavage for 8 days hematoxylin-eosin staining based assay; type: organism-based; conditions: in vivo, 192 h; method in brief: as §3
[12] = Toxicity in specific-pathogen-free C57BL/6J mouse assessed as change in biochemical parameters at 10 to 40 mg/100g, po administered daily via gavage for 8 days; type: organism-based; conditions: in vivo, 192 h; method in brief: as §3
[13] = Toxicity in specific-pathogen-free C57BL/6J mouse assessed as histopathological changes in stomach by measuring inflammation at 20 to 40 mg/100g, po […] hematoxylin-eosin staining based assay; type: organism-based; conditions: in vivo, 192 h
[14] = Toxicity in specific-pathogen-free C57BL/6J mouse assessed as histopathological changes in stomach by measuring hyperplasia at 20 to 40 mg/100g, […] hematoxylin-eosin staining based assay; type: organism-based; conditions: in vivo, po, 192 h
[15] = Toxicity in specific-pathogen-free C57BL/6J mouse assessed as histopathological changes in stomach by measuring necrosis of epithelium at 20 to 40 mg/100g, po […] hematoxylin-eosin staining based assay; type: organism-based; conditions: in vivo, 192 h
[16] = Toxicity in specific-pathogen-free C57BL/6J mouse assessed as hair loss at 40 mg/100g, po administered daily via gavage for 8 days; type: organism-based; conditions: in vivo, 192 h
[17] = Toxicity in specific-pathogen-free C57BL/6J mouse assessed as weight loss at 40 mg/100g, po administered daily via gavage for 8 days; type: organism-based; conditions: in vivo, 192 h
[18] = Toxicity in NMRI mouse infected with Helicobacter pylori SS1 assessed as change in body weight at 0.1 to 10 mg/100g, po administered daily via gavage for 8 days starting from 1 week post-infection; type: organism-based; conditions: in vivo
[19] = Toxicity in NMRI mouse infected with Helicobacter pylori SS1 assessed as change in appetite at 0.1 to 10 mg/100g, po administered daily via gavage for 8 days starting from 1 week post-infection; type: organism-based; conditions: in vivo
[20] = Toxicity in NMRI mouse assessed as change in body weight at 0.1 to 10 mg/100g, po administered daily via gavage for 8 days; type: organism-based; conditions: in vivo, 192 h
[21] = tested on: Helicobacter pylori; assay: Antibacterial activity against Helicobacter pylori SS1 infected in NMRI mouse assessed as reduction in gastric colonization at 1 mg/100g, po administered daily via gavage for 8 days starting from 1 week post-infection and measured 8 days post-last dose; type: functional, organism-based
Method in brief: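 Female 6-week-old SPF NMRI mice, 7 per condition, infected orogastrically on days 1 and 3 with 100 μL Hp SS1 (5 × 10^8 CFU/mL). From day 8, compound given daily by oral gavage for 8 days in 100 μL of 5–10% DMSO/95–90% olive oil. Sacrificed day 24; stomach homogenate CFU/g counted after 5 days microaerophilic culture at 37 °C. Infected vehicle-treated controls; Mann-Whitney U and unpaired t tests, p ≤ 0.05.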

[22] = target: T1, Flavodoxin (Helicobacter pylori (strain ATCC 700392 / 26695) (Campylobacter pylori)); assay: Binding affinity to Helicobacter pylori flavodoxin by thermal upshift assay
[23] = target: T1, Flavodoxin (Helicobacter pylori (strain ATCC 700392 / 26695) (Campylobacter pylori)); assay: Binding affinity to Helicobacter pylori flavodoxin by isothermal titration calorimetric method
[24] = tested on: Escherichia coli; assay: Effect on growth of Escherichia coli DH5[alpha] after 48 hrs by resazurin-dye based microdilution assay; type: organism-based
[25] = tested on: Staphylococcus aureus; assay: Effect on growth of Staphylococcus aureus ATCC 1228 after 48 hrs by resazurin-dye based microdilution assay; type: organism-based

With O=[N+]([O-])/C=C/c1c(F)cc(Cl)cc1F as the molecule, how does the CC50 [1] read?
Its CC50 is 36 µM.

And the MIC [2]?
Its MIC is 2300 nM (≈ 0.505 µg/mL).

And the MIC [3]?
The MIC was 2300 nM (≈ 0.505 µg/mL).

And the MIC [4]?
Its MIC is 2300 nM (≈ 0.505 µg/mL).

And the selectivity ratio [5]?
The selectivity ratio was 16.

And the selectivity ratio [6]?
The selectivity ratio was 16.

What about the selectivity ratio [7] of the same molecule?
Its selectivity ratio is 16.

And the Activity [8]?
The Activity was “Non-Toxic”.

What about the Activity [9] of the same molecule?
The Activity was “Non-Toxic”.

And the Activity [10]?
Its Activity is “Non-Toxic”.

What about the Activity [11] of the same molecule?
The Activity was “Non-Toxic”.

And the Activity [12]?
The Activity was “Non-Toxic”.

What about the Activity [13] of the same molecule?
The Activity was “Toxic”.

And the Activity [14]?
Its Activity is “Toxic”.

And the Activity [15]?
The Activity was “Toxic”.

And the Activity [16]?
The Activity was “Toxic”.

What about the Activity [17] of the same molecule?
Its Activity is greater than 20%.

What about the Activity [18] of the same molecule?
Its Activity is “Non-Toxic”.

What about the Activity [19] of the same molecule?
The Activity was “Non-Toxic”.

What about the Activity [20] of the same molecule?
Its Activity is “Non-Toxic”.

What about the Activity [21] of the same molecule?
Its Activity is “Active”.

And the Activity [22]?
The Activity was “Active”.

And the Activity [23]?
Its Activity is “Active”.

What about the Activity [24] of the same molecule?
Its Activity is “Non-Toxic”.

And the Activity [25]?
Its Activity is “Non-Toxic”.
